Structures are written as SMILES. ≈ marks a conversion by molar mass, not a printed value. Calls of active or inactive are those of the source. No cut-off for these calls is given here.

Data set [1] is described as follows: Water solubility at pH 7.4. The data set is classed as physicochemical. The gist of the method: (§1)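 Compound combined with buffered solution at the stated pH, sonicated, shaken 1 h and filtered. Filtrate concentration measured by UV against standards of known concentration; reported in mg/mL.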
Data set [2] concerns the target T1, C5a anaphylatoxin chemotactic receptor 1 (Homo sapiens) (UniProt P21730).
T1 sequence (whole entry): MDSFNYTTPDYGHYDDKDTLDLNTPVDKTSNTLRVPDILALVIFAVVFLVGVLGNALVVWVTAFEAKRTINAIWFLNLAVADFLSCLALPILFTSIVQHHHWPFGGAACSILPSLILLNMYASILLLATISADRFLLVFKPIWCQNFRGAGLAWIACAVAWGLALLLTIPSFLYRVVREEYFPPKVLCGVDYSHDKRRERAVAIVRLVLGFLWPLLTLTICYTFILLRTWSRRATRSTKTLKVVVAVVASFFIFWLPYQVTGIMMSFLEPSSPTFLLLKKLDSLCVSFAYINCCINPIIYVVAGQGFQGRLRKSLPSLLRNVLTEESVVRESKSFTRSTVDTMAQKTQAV
Description: (§2) Effect on uM; no effect.

For data set [3], the target named is T2, Cysteinyl leukotriene receptor 1 (Cavia porcellus) (UniProt Q2NNR5).
T2 sequence (whole entry): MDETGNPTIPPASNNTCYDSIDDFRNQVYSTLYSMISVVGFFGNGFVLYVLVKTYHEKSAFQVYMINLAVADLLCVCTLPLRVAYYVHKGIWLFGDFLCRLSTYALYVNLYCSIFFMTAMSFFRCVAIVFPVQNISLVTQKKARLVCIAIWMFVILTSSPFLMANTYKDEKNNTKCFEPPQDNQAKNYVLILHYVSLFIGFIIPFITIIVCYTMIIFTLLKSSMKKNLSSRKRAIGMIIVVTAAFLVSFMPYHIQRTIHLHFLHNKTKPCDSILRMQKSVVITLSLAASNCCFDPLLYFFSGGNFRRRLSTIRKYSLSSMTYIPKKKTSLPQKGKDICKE
The description is as §2.

For data set [4], the target named is Leukotriene B4 receptor 1 (Homo sapiens) (UniProt Q15722). The data set is described as §2.
The subject of data set [5] is Rattus norvegicus. Put plainly: In vivo inhibitory activity against PAF induced plasma level of N-acetyl-beta-D-glucosaminidase (NAGA) and hematocrit (plasma extravasation) in male rat after p.o. administration. The data set is classed as functional. The settings on record: po.
The subject of data set [6] is Cavia porcellus. Put plainly: In vivo inhibitory activity against PAF induced bronchoconstriction in male guinea pigs. The data set is classed as functional. The settings on record: read-out: ID50 (the source's name).
Data set [7] has as its system Rattus norvegicus. Put plainly: In vivo inhibitory activity against PAF induced plasma level of N-acetyl-beta-D-glucosaminidase (NAGA) and hematocrit (plasma extravasation) in male rat after i.v. administration. Conditions: iv. In kind it is functional.
The species entered for data set [8] is Homo sapiens. Put plainly: Inhibitory activity against PAF-induced aggregation of human platelets suspended in plasma. The data set is classed as functional.
For data set [9], the system named is Rattus norvegicus. Description: In vivo inhibitory activity against PAF induced plasma level of N-acetyl-beta-D-glucosaminidase (NAGA) and hematocrit (plasma extravasation) in female rat after p.o. administration. In kind it is functional. The settings on record: po.
Data set [10] in a line: Water solubility was determined. In kind it is ADME. Summed up:
as §1

Data set [11] concerns the target Platelet-activating factor receptor (Homo sapiens, UniProt P25105). Put plainly: Inhibition of the binding of [3H]C18-Platelet activating factor to human platelet membrane preparation.
In data set [12] the test system is Rattus norvegicus. Put plainly: Effect against PAF induced plasma level of N-acetyl-beta-D-glucosaminidase (NAGA) and plasma extravasation in male rat at a dose of 1 mg/kg by single administration after 6 hour. The data set is classed as functional.
A short description of data set [13]: Water solubility at pH 5. The data set is classed as physicochemical. Summed up:
as §1

Data set [14] in a line: Water solubility at pH 6. In kind it is physicochemical. Summed up:
as §1

The species entered for data set [15] is Homo sapiens. Description: Inhibitory activity against PAF-induced aggregation of human platelets suspended in buffer [washed platelets (WP)]. The data set is classed as functional.
For data set [16], the system named is Cavia porcellus. Description: In vivo inhibitory activity against PAF induced bronchoconstriction in female guinea pigs. In kind it is functional. The settings on record: read-out: ID50 (the source's name).
Data set [17] deals with Angiotensin II receptor (Oryctolagus cuniculus). Description: Effect on uM; no effect.

Sequence of Leukotriene B4 receptor 1 (Homo sapiens) (Q15722 whole entry): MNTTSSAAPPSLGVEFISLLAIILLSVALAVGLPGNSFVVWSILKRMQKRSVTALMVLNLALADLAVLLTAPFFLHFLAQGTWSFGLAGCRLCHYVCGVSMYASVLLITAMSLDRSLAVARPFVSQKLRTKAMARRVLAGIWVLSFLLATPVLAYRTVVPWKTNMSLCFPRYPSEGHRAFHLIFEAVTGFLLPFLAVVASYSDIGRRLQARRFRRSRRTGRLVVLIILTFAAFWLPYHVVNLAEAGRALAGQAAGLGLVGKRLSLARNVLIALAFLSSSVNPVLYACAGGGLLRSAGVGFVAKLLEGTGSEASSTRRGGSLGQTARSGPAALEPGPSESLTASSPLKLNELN
Sequence of Platelet-activating factor receptor (P25105 whole entry): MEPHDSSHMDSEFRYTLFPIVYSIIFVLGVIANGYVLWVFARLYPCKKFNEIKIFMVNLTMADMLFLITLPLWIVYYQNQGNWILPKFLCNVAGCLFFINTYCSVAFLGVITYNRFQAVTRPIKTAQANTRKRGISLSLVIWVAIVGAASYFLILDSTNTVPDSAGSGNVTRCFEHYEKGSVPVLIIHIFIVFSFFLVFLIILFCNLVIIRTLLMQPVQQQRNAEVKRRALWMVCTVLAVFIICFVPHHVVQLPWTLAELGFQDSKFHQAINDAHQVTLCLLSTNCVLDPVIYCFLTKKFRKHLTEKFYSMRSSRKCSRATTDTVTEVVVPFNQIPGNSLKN

For the compound `CCCOc1c(OCCCOP(=O)([O-])O)cc([C@@H]2CC[C@@H](c3cc(OC)c(OC)c(OC)c3)O2)cc1S(=O)(=O)CC(C)=O.[K+]`, the solubility in data set [1] is over 30000 µg/mL. For the same compound, the inhibition result in [2], in [3] and in [4] was “inactive” in each case.

As for `CCCOc1c(OC)cc([C@@H]2CC[C@@H](c3cc(OC)c(OC)c(OC)c3)O2)cc1S(=O)(=O)CCO`, the ED50 stood at 2.3 mg/kg in [5], 0.19 mg/kg in [6], 0.1 mg/kg in [7] and 0.1 mg/kg in data set [9]. In data set [8], this compound yielded an IC50 of 55 nM. The compound also returned a solubility in [10] of 2 µg/mL (≈ 3.92 µM).

Compound `CCCOc1c(OC)cc([C@H]2CC[C@H](c3cc(OC)c(OC)c(OC)c3)O2)cc1S(C)(=O)=O` (single isomer, unassigned) showed a half-inhibitory concentration (IC50) in [11] of 9 nM.

In the case of `CCCOc1c(OCCCN2CCOCC2)cc([C@@H]2CC[C@@H](c3cc(OC)c(OC)c(OC)c3)O2)cc1S(=O)(=O)CC(C)=O`, the ED50 in data set [5] turned out to be 0.15 mg/kg; in data set [6] it was 0.06 mg/kg; in [7] it was 0.037 mg/kg; in data set [9], 0.2 mg/kg; in data set [16] it was 0.04 mg/kg. This compound also yielded an inhibition in vivo at 1 mg/kg in data set [12] of 60%. Also, the solubility in [13] came to 5400 µg/mL (≈ 8490 µM); in data set [14] it was 900 µg/mL (≈ 1420 µM). For the same compound, the IC50 in data set [8] worked out at 19 nM; in data set [11] it was 2.5 nM; in data set [15], 1 nM. Further, the inhibition entry in data set [2], in data set [3], in data set [4] and in data set [17] was “inactive” in each case.

For the compound `CCCOc1c(OCCCO)cc([C@@H]2CC[C@@H](c3cc(OC)c(OC)c(OC)c3)O2)cc1S(=O)(=O)CC(C)=O`, the inhibition entry in data set [2], in [3] and in data set [4] was “inactive” each time. The solubility in [10] is 100 µg/mL (≈ 176 µM).

Consider `CCCOc1c(OCCCn2ccnc2)cc([C@@H]2CC[C@@H](c3cc(OC)c(OC)c(OC)c3)O2)cc1S(=O)(=O)CC(C)=O`, for which the solubility was 5500 µg/mL (≈ 8920 µM) in data set [13] and 800 µg/mL (≈ 1300 µM) in data set [14]. Besides, the inhibition result in data set [2], in data set [3] and in [4] was “inactive” in each case.

One may read the solubility as how much of the substance goes into solution per volume. Low values mean a poorly soluble substance, high ones a readily soluble substance. The term IC50 denotes the concentration that gives 50% inhibition. The low end stands for greater potency, the high end for weaker potency. One may read the inhibition in vivo as the drop in the measured response relative to a control, in per cent.

These data come from ChEMBL document CHEMBL1126126, “Development, synthesis, and biological evaluation of (-)-trans-(2S,5S)-2-[3-[(2-oxopropyl)sulfonyl]-4-n-propoxy-5-(3- hydroxypropoxy)-phenyl]-5-(3,4,5-trimethoxyphenyl)tetrahydrofuran, a potent orally active platelet-activating factor (PAF) antagonist and its water-soluble prodrug phosphate ester” (J Med Chem, 1992).
